MEKK3 PB1 HTS: modulators of MEKK3-MEK5 PB1 binding, primary screen, biochemical, wildtype MEKK3, multiplex bead flow cytometry, Alexa488-MEK5. Mitogen-activated protein kinase kinase kinase 3 (Homo sapiens), Q99759. bead-based flow cytometry, Alexa488-MEK5 binding to MEKK3; actives lie on both sides; 0 = blocked by unlabeled MEK5, 100 = vehicle. binding response (% of control), % at 10 µM. 290,000 tested, 1.4% active. AID 1529, 2009;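 active means binding response more than 3 SD above or below the average of its plate-row segment, actives on both sides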;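 further: Alexa488 bead fluorescence after subtracting the streptavidin-only scavenger bead signal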
Apaf-1 inh: inhibitors of human Apaf-1 apoptosome, primary screen, biochemical, DEVD-Rh110 fluorescence, uHTS | inhibition, % at 20 µM | reconstituted apoptosome caspase-3 activity | 330,000 tested, 0.71% active | Apoptotic protease-activating factor 1 (Homo sapiens), O14727; active means inhibition of at least 40% at 20 µM
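Material: reconstituted apoptosome with Apaf-1, cytochrome c, caspase-9, procaspase-3, dATP / Buffer or medium: pH 7.5 Hepes buffer with CHAPS, BSA, DTT / Also added: cytochrome c with DEVD-Rh110 / Schedule: compound with Apaf-1, dATP, procaspase-3 30 min, then 50 min reaction, room temperature / Technique: rhodamine 110 fluorescence at Ex 480/Em 540 nm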
UBC13 polyUb: UBC13 polyubiquitin chain formation inhibitors, primary screen, biochemical, TR-FRET, uHTS; 330,000 tested, 0.47% active; inhibition, % at 20 µM; AID 485273, 2010; Ubiquitin-conjugating enzyme E2 N (Homo sapiens), P61088; in the data active means inhibition above about 45%, passing the limit was not always enough
Target sequence (P61088 whole entry, looked up): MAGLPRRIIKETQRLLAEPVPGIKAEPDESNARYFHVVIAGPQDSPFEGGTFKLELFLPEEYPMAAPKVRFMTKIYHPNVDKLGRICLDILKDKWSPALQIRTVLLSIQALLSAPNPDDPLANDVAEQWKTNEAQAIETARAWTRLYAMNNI
MEKK2 WT-MEK5: modulators of MEK5 binding to wildtype MEKK2, primary screen, biochemical, multiplex bead flow cytometry, Alexa488-MEK5 | Mitogen-activated protein kinase kinase kinase 2 (Homo sapiens), Q9Y2U5 | Alexa488-MEK5 binding to MEKK2 WT; actives lie on both sides | binding response (% of control), % at 10 µM | 290,000 tested, 1.1% active; in the data active means binding response below about 67% or above about 130%
PREPL inh: PREPL enzyme inhibitors, primary screen, biochemical, fluorescence polarization | Prolyl endopeptidase-like (Homo sapiens), Q4J6C6 | recombinant PREPL, fluorescence polarization activity-based probe | inhibition, % at 5.96 µM | 320,000 tested, 0.68% active | AID 2751, 2010; in the data active means inhibition above about 43%
MEKK2mut PB1 HTS: MEK5 binding signal on mutant MEKK2 PB1, primary screen, biochemical, multiplex bead flow cytometry, Alexa488-MEK5 | 290,000 tested, 0.35% active | Alexa488-MEK5 binding to MEKK2 mutant | percent response, % at 10 µM; in the data active means percent response above about 24%, passing the limit was not always enough
MEKK2wt confirm: modulators of MEK5 binding to wildtype MEKK2, confirmation, biochemical, single concentration, multiplex bead flow cytometry | shares compounds with MEKK3 PB1 HTS | binding response (% of control), % at 10 µM | AID 1892, 2009 | 5,900 tested, 2.4% active | Alexa488-MEK5 binding to MEKK2 WT; actives lie on both sides; in the data active means binding response below about 16% or above about 210%; inactive means in between
MEKK2mut confirm: mutant MEKK2 PB1-MEK5 binding signal retest – biochemical, single concentration, multiplex bead flow cytometry, confirmation; shares compounds with MEKK3 PB1 HTS; Alexa488-MEK5 binding to MEKK2 mutant; percent response, % at 10 µM; 5,900 tested, 2% active; AID 1893, 2009; in the data active means percent response mostly above about 71%, no sharp cut-off; inactive means mostly below about 38%;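 further: higher means compound restores mutant binding toward wildtype level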
MEKK3 confirm: MEKK3 wild-type PB1 binding to MEK5, inhibitors, confirmation, biochemical, bead multiplex flow cytometry, single concentration, wildtype. Alexa488-MEK5 binding to MEKK3; active compounds read low. 5,900 tested, 1.8% active. shares compounds with MEKK3 PB1 HTS. binding response (% of control), % at 10 µM;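 active means binding response below 72% of control, or above a set upper limit, though filed actives all read lower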;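 further: lower values mean stronger disruption of MEK5 binding to MEKK3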
Numbers stand for hits; 0 = inactive; - = no result given; [ ] = dose if it differs, or a comment. The list is not random: actives were taken first. Their share in the collection is about 3.1%.

SMILES	MEKK3 PB1 HTS	Apaf-1 inh	UBC13 polyUb	MEKK2 WT-MEK5	PREPL inh	MEKK2mut PB1 HTS	MEKK2wt confirm	MEKK2mut confirm	MEKK3 confirm
Cc1cc(/C=C2\SC(=S)NC2=O)c(C)n1C1CC1	-	0	0	-	0	-	-	-	-
O=C(NCCC1=CCCCC1)c1cc(S(=O)(=O)N2CCOCC2)ccc1F	-	0	0	-	0	-	-	-	-
Cc1cccc(CN2CCN(C(c3ccccc3)c3ccc(Cl)cc3)CC2)c1 (centres undefined)	0	0	0	155	0	0	0	0	0
CNc1snc(C)c1C(=O)OC(C)C(=O)NCc1ccccc1 (centres undefined)	-	0	0	-	-	-	-	-	-
CN1C(=O)CSC1=NC12CC3CC(CC(C3)C1)C2	20[inhibitor]	0	0	30[inhibitor]	0	0	0	0	0
COc1cccc2c(Cl)c(CC=C(Cl)Cl)c(C)nc12	0	0	0	0	0	0	-	-	-
CCCC(=O)NC(=S)Nc1nc(-c2ccc(OC)cc2)cs1	137	0	0	0	0	0	0	0	0
CCCCn1cnc2c(c(-c3ccccc3)c(-c3ccccc3)n2Cc2ccco2)c1=N	0	0	0	0	0	0	-	-	-
CCOC(=O)C1=CN(Cc2cccc(-c3ccc(F)cc3)c2)S(=O)(=O)N(C)C1C (centres undefined)	-	0	-	-	-	-	-	-	-
Cc1cc(/C=C2\SC(=O)N(C)C2=O)c(C)n1-c1ccc(S(N)(=O)=O)cc1	0	0	0	0	0	0	-	-	-
CC1(c2nnc(-c3cccc(Cl)c3)o2)CC(c2ccccc2)=NO1 (centres undefined)	0	0	0	0	0	0	-	-	-
COc1ccc(-n2c(=O)c3ccccc3n(CC(=O)Nc3cccc(OC)c3)c2=O)cc1	50[inhibitor]	0	0	0	0	0	0	0	0
CCN(CC)C(=O)c1[nH]cnc1C(=O)N[C@H](C)c1ccccc1	-	0	0	-	0	-	-	-	-
CCOC(=O)Nc1ccc2c(c1)N(C(=O)CN1CCN(C)CC1)c1ccccc1S2	0	0	0	0	0	0	-	-	-
CC1CCN(S(=O)(=O)N2CCC(C(=O)NCCC3=CCCCC3)CC2)CC1	70.0[inhibitor]	0	0	0	0	0	0	0	0
S=C(Nc1ccc(Cl)cc1Cl)NC1CCN(Cc2ccccc2)CC1	0	0	0	0	0	53.0	0	0	0
CCOc1ccc(CN(C)C(=O)CCc2ccc(S(=O)(=O)N3CCCCCC3)cc2)cc1	-	0	0	-	0	-	-	-	-
C=CCc1c(C)nc2c(OC)cccc2c1Cl	131	0	0	0	0	0	0	0	0
CCc1nnc(NC(=O)c2ccc(S(=O)(=O)N3CCCC3)cc2)s1	0	0	0	0	0	0	-	-	-
CN(C)CCCN(C(=O)COc1ccc(Cl)cc1)c1nc2c(F)cccc2s1	0	0	0	162	0	0	0	0	0
O=C(Nc1ccc(Cl)c(Cl)c1)Nc1ccc(N2CCCC2)c(S(=O)(=O)Nc2ccccc2Cl)c1	0	0	0	44[inhibitor]	0	0	0	0	0
CCC1Oc2ccc(C)cc2N(CC(=O)NCCN2CCOCC2)C1=O (centres undefined)	0	0	0	0	0	0	-	-	-

From PubChem BioAssay
